Reference: ChEMBL document CHEMBL1154122, “A comprehensive study of Sansalvamide A derivatives: The structure-activity relationships of 78 derivatives in two pancreatic cancer cell lines” (2009)
Square brackets hold non-standard residues; d marks the D form. Peptide text beside a SMILES is read from it. * marks the point of attachment. dNMeF = CN[C@H](Cc1ccccc1)C(=O)O; NMeL = CN[C@@H](CC(C)C)C(=O)O; dNMeL = CN[C@H](CC(C)C)C(=O)O; Cbz = O=C(OCc1ccccc1)*

How the values were obtained:
BXPC-3 = assay: Cytotoxicity against human BxPC3 cells after 56 hrs by [3H]thymidine uptake assay; assay type: functional
How it was run: (§1)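 Cells seeded at 2000–2500/well in DMEM with L-glutamine, 10% FBS and 1% penicillin-streptomycin. […] After 56 h, 3H-thymidine was added for 16 h more (72 h total), then cells were harvested and counted (CPM). Inhibition = 1 − CPM treated/DMSO; IC50 taken from curves, mean and SEM.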

[1] = Cytotoxicity against human PL45 cells after 56 hrs by [3H]thymidine uptake assay; assay type: functional; how it was run: as §1

Compound | growth inhibition (GI) (BXPC-3) | growth inhibition (GI) [1]
CC(C)C[C@@H]1NC(=O)[C@H](Cc2ccccc2)NC(=O)[C@H](CC(C)C)NC(=O)[C@H](C(C)C)NC(=O)[C@H](CC(C)C)NC1=O | 42% | 25%
CC(C)C[C@@H]1NC(=O)[C@H](Cc2ccccc2)NC(=O)[C@H](CC(C)C)NC(=O)[C@H](C(C)C)N(C)C(=O)[C@H](CC(C)C)NC1=O | 28% | 20%
CC(C)C[C@@H]1NC(=O)[C@H](Cc2ccccc2)NC(=O)[C@@H](CC(C)C)NC(=O)[C@@H](C(C)C)NC(=O)[C@H](CC(C)C)NC1=O | 33% | 41%
CC(C)C[C@@H]1NC(=O)[C@H](CC(C)C)NC(=O)[C@@H](Cc2ccccc2)NC(=O)[C@@H](CC(C)C)NC(=O)[C@@H](C(C)C)NC1=O | 42% | 44%
CC(C)C[C@@H]1NC(=O)[C@H](CC(C)C)N(C)C(=O)[C@H](Cc2ccccc2)NC(=O)[C@H](CC(C)C)N(C)C(=O)[C@H](C(C)C)NC1=O | 9% | 38%
CC(C)C[C@@H]1NC(=O)[C@H](C(C)C)NC(=O)[C@H](CC(C)C)NC(=O)[C@H](CC(C)C)N(C)C(=O)[C@H](Cc2ccccc2)NC1=O | 47% | 44%
CC(C)C[C@@H]1NC(=O)[C@H](Cc2ccccc2)NC(=O)[C@@H](Cc2ccccc2)N(C)C(=O)[C@H](C(C)C)NC(=O)[C@H](CC(C)C)NC1=O | 35% | 51%
CC(C)C[C@@H]1NC(=O)[C@H](Cc2ccccc2)NC(=O)[C@@H](Cc2ccccc2)NC(=O)[C@H](C(C)C)NC(=O)[C@H](CC(C)C)NC1=O | 55% | 39%
CC(C)C[C@@H]1NC(=O)[C@H](Cc2ccccc2)NC(=O)[C@H](CC(C)C)NC(=O)[C@@H](C(C)C)NC(=O)[C@H](CC(C)C)NC1=O | 22% | 45%
CC(C)C[C@@H]1NC(=O)[C@H](C(C)C)NC(=O)[C@H](CC(C)C)NC(=O)[C@@H](CC(C)C)N(C)C(=O)[C@H](Cc2ccccc2)NC1=O | 43% | 49%
CC(C)C[C@@H]1NC(=O)[C@H](CC(C)C)NC(=O)[C@@H](Cc2ccccc2)NC(=O)[C@H](CC(C)C)NC(=O)[C@H](C(C)C)NC1=O | 55% | 22%
CC(C)C[C@@H]1NC(=O)[C@H](C(C)C)NC(=O)[C@H](CC(C)C)NC(=O)[C@@H](CC(C)C)NC(=O)[C@H](Cc2ccccc2)NC1=O | 29% | 29%
CC(C)C[C@@H]1NC(=O)[C@H](Cc2ccccc2)NC(=O)[C@@H](CC(C)C)NC(=O)[C@H](C(C)C)NC(=O)[C@H](CC(C)C)NC1=O | 34% | 41%
CC(C)C[C@@H]1NC(=O)[C@@H](CC(C)C)NC(=O)[C@H](Cc2ccccc2)NC(=O)[C@H](CC(C)C)NC(=O)[C@@H](C(C)C)NC1=O | 30% | 32%
CC(C)C[C@H]1NC(=O)[C@@H](Cc2ccccc2)NC(=O)[C@@H](CC(C)C)NC(=O)[C@@H](C(C)C)NC(=O)[C@@H](CC(C)C)NC1=O | 30% | 17%
CC(C)C[C@@H]1C(=O)N[C@H](CC(C)C)C(=O)N[C@H](C(C)C)C(=O)N[C@H](CC(C)C)C(=O)N[C@H](Cc2ccccc2)C(=O)N1C | 33% | 43%
CC(C)C[C@H]1NC(=O)[C@@H](Cc2ccccc2)NC(=O)[C@@H](CC(C)C)NC(=O)[C@@H](C(C)C)N(C)C(=O)[C@@H](CC(C)C)NC1=O | 31% | 6%
CC(C)C[C@@H]1NC(=O)[C@H](Cc2ccccc2)NC(=O)[C@H](CC(C)C)NC(=O)[C@H](C(C)C)NC(=O)[C@@H](CC(C)C)NC1=O | 0% | 0%
CC(C)C[C@@H]1NC(=O)[C@H](C(C)C)NC(=O)[C@@H](CC(C)C)NC(=O)[C@@H](CC(C)C)NC(=O)[C@H](Cc2ccccc2)NC1=O | 0% | 14%
CC(C)C[C@@H]1NC(=O)[C@@H](C(C)C)N(C)C(=O)[C@H](CC(C)C)NC(=O)[C@@H](CC(C)C)NC(=O)[C@H](Cc2ccccc2)NC1=O | 35% | 21%
CC(C)C[C@@H]1NC(=O)[C@H](Cc2ccccc2)NC(=O)[C@H](CC(C)C)NC(=O)[C@@H](C(C)C)N(C)C(=O)[C@H](CC(C)C)NC1=O | 34% | 29%
CC(C)C[C@@H]1NC(=O)[C@H](C(C)C)N(C)C(=O)[C@H](CC(C)C)NC(=O)[C@@H](Cc2ccccc2)NC(=O)[C@H](Cc2ccccc2)NC1=O | 3% | 21%

Compound | growth inhibition (GI) (BXPC-3) | growth inhibition (GI) [1]
CC(C)C[C@@H]1NC(=O)[C@@H](CC(C)C)N(C)C(=O)[C@H](Cc2ccccc2)NC(=O)[C@H](CC(C)C)NC(=O)[C@@H](C(C)C)NC1=O | 38% | 26%
CC(C)C[C@@H]1NC(=O)[C@H](C(C)C)N(C)C(=O)[C@@H](CC(C)C)NC(=O)[C@@H](Cc2ccccc2)NC(=O)[C@@H](Cc2ccccc2)NC1=O | 6% | 15%
CC(C)[C@@H]1NC(=O)[C@H](CC2CCCCC2)NC(=O)[C@H](COCc2ccccc2)NC(=O)[C@H](Cc2ccccc2)NC(=O)[C@@H](Cc2ccccc2)N(C)C1=O | 44% | 40%
CC(C)C[C@@H]1NC(=O)[C@H](Cc2ccccc2)NC(=O)[C@@H](Cc2ccccc2)N(C)C(=O)[C@@H](C(C)C)NC(=O)[C@H](CC(C)C)NC1=O | 4% | 55%
CC(C)C[C@@H]1NC(=O)[C@H](CC(C)C)NC(=O)[C@@H](Cc2ccccc2)NC(=O)[C@H](CC(C)C)NC(=O)[C@@H](C(C)C)NC1=O | 7% | 41%
CC(C)C[C@@H]1NC(=O)[C@@H](Cc2ccccc2)NC(=O)[C@H](CC(C)C)NC(=O)[C@@H](C(C)C)N(C)C(=O)[C@H](CC(C)C)NC1=O | 31% | 36%
CC(C)C[C@@H]1NC(=O)[C@H](Cc2ccccc2)NC(=O)[C@H](CC(C)C)NC(=O)[C@@H](C(C)C)NC(=O)[C@@H](CC(C)C)NC1=O | 12% | 14%
CC(C)C[C@@H]1NC(=O)[C@H](Cc2ccccc2)NC(=O)[C@@H](Cc2ccccc2)N(C)C(=O)[C@H](C(C)C)NC(=O)[C@H](CC2CCCCC2)NC1=O | 21% | 44%
CC(C)C[C@@H]1C(=O)N[C@H](CC(C)C)C(=O)N[C@H](C(C)C)C(=O)N(C)[C@H](CC(C)C)C(=O)N[C@H](Cc2ccccc2)C(=O)N1C | 33% | 6%
CC(C)C[C@@H]1NC(=O)[C@H](C(C)C)N(C)C(=O)[C@@H](CCCCNC(=O)OCc2ccccc2)NC(=O)[C@@H](Cc2ccccc2)NC(=O)[C@H](Cc2ccccc2)NC1=O | 55% | 65%
CC(C)C[C@@H]1NC(=O)[C@H](C(C)C)N(C)C(=O)[C@@H](CCCCN)NC(=O)[C@@H](Cc2ccccc2)NC(=O)[C@H](Cc2ccccc2)NC1=O | 8% | 5%
CC(C)[C@H]1NC(=O)[C@H](CC2CCCCC2)NC(=O)[C@H](COCc2ccccc2)NC(=O)[C@H](Cc2ccccc2)NC(=O)[C@@H](Cc2ccccc2)N(C)C1=O | 80% | 70%
CC(C)C[C@@H]1NC(=O)[C@H](COCc2ccccc2)NC(=O)[C@@H](Cc2ccccc2)NC(=O)[C@@H](CC(C)C)NC(=O)[C@@H](C(C)C)NC1=O | 43% | 30%
CC(C)C[C@@H]1NC(=O)[C@H](C)NC(=O)[C@H](CC(C)C)NC(=O)[C@H](CC(C)C)NC(=O)[C@H](Cc2ccccc2)NC1=O (cyclo(ALFLL)) | 20% | 18%
CC(C)C[C@@H]1NC(=O)[C@H](Cc2ccccc2)NC(=O)[C@H](CC(C)C)NC(=O)[C@H](C(C)C)NC(=O)[C@H](CCCCNC(=O)OCc2ccccc2)NC1=O (cyclo(FLK(Cbz)VL)) | 8% | 0%
CC(C)C[C@@H]1NC(=O)[C@H](Cc2ccccc2)NC(=O)[C@@H](Cc2ccccc2)N(C)C(=O)[C@H](C(C)C)NC(=O)[C@H](CCCCNC(=O)OCc2ccccc2)NC1=O (cyclo(FLK(Cbz)V[dNMeF])) | 0% | 44%
CC(C)C[C@@H]1NC(=O)[C@H](Cc2ccccc2)NC(=O)[C@H](CC(C)C)NC(=O)[C@@H](C(C)C)NC(=O)[C@H](CCCCNC(=O)OCc2ccccc2)NC1=O (cyclo(FLK(Cbz)[dV]L)) | 29% | 0%
CC(C)C[C@@H]1NC(=O)[C@H](Cc2ccccc2)NC(=O)[C@H](CC(C)C)NC(=O)[C@H](C(C)C)NC(=O)[C@H](CCCCN)NC1=O (cyclo(FLKVL)) | 8% | 0%
CC(C)C[C@@H]1NC(=O)[C@H](Cc2ccccc2)NC(=O)[C@@H](Cc2ccccc2)N(C)C(=O)[C@H](C(C)C)NC(=O)[C@H](CCCCN)NC1=O (cyclo(FLKV[dNMeF])) | 30% | 26%
CC(C)C[C@@H]1NC(=O)[C@H](Cc2ccccc2)NC(=O)[C@H](CC(C)C)NC(=O)[C@@H](C(C)C)NC(=O)[C@H](CCCCN)NC1=O (cyclo(FLK[dV]L)) | 24% | 23%
CC(C)C[C@@H]1NC(=O)[C@H](Cc2ccccc2)NC(=O)[C@H](CC(C)C)N(C)C(=O)[C@H](C(C)C)NC(=O)[C@H](CC(C)C)NC1=O (cyclo(FLLV[NMeL])) | 0% | 0%
CC(C)C[C@@H]1NC(=O)[C@H](Cc2ccccc2)NC(=O)[C@@H](CC(C)C)N(C)C(=O)[C@H](C(C)C)NC(=O)[C@H](CC(C)C)NC1=O (cyclo(FLLV[dNMeL])) | 2% | 5%
